Reference: PubChem BioAssay
Values without a mark were called inactive.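 Rule for the calls, unless noted: active = growth inhibition above 25% in both replicates, a cutoff set 3 SD above the mean; inconclusive = above 25% in only one replicate; inactive = the rest.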

Experiment: S. cerevisiae growth inhibition in permissive medium (OD615), pilot counter-assay for S. cerevisiae lifespan shortening project, permissive growth control (AID 705)
Settings: OD615, 24 h, at 10 µM, active compounds read high
In short: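 assay system = Saccharomyces cerevisiae strain carrying genetically modified DeaD replicative-lifespan system | technique = absorbance (optical density) at 615 nm | buffer or medium = permissive raffinose/galactose medium | timing = cells pre-grown 4 h, then 24 h compound exposure, 30 °C humidified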

SMILES	growth inhibition
CCOC(=O)N1CCC(NC(=O)CS(=O)(=O)Cc2nc(-c3ccc(C)cc3)oc2C)CC1	-20.3%
COc1ccc(OC)c(C2CC(=O)N3CN(c4ccccc4F)CSC3=C2C#N)c1 (stereo not given)	8.3%
CC(=O)C1=C(C)N=c2s/c(=C/c3ccc4c(c3)OCO4)c(=O)n2C1c1ccc(N(C)C)cc1 (stereo not given)	-9.92%
Cc1c(N=Cc2ccco2)c(=O)n(-c2ccccc2)n1C	-11.1%
O=S(=O)(c1ccc(Br)cc1)N1CCN(c2cc(-c3ccccc3)nc3ncnn23)CC1	-4.71%
Cn1c(NC(=O)Cc2cccs2)cc(=O)n(C)c1=O	5.64%
CCOC(=O)c1c(NC(C)=O)no[n+]1[O-]	-14.2%
COc1ccc(N(CC(=O)N2CC=C(c3ccccc3)CC2)S(=O)(=O)c2c(C)noc2C)cc1	-3.14%
C=CCn1c(C)c(C(C)=O)c(SC)nc1=S	-2.37%
COc1ccc(N(CC(=O)Nc2cc(OC)ccc2OC)S(=O)(=O)c2c(C)nn(C)c2C)cc1	-7.47%
COc1ccc(C2C(C(=O)NCCN(C)C)c3ccccc3C(=O)N2C)cc1OC (stereo not given)	-7.69%
CC(C)N1CCc2c(sc(NC(=O)c3ccc(S(=O)(=O)N4CCOCC4)cc3)c2C#N)C1	-4.83%
COC(=O)c1c(NC(=O)CSc2nnnn2-c2ccccc2)sc2c1CCC(C)C2 (stereo not given)	-21.3%
COC(=O)CC1Oc2ccccc2N(Cc2ccccc2)C1=O (stereo not given)	-21.8%
CCCC(=O)Nc1nc2ccc(OC)cc2s1	-15.5%
CCCCCn1c(CN2CC(C)OC(C)C2)nc2c1c(=O)n(C)c(=O)n2C (stereo not given)	-9.73%
Cc1ccc(C2/C(=C(/O)c3ccc(Br)cc3)C(=O)C(=O)N2Cc2ccco2)o1 (stereo not given)	-16.2%
CN1CCN(S(=O)(=O)c2ccc3c4c(cccc24)C(=O)N3)CC1	-11.8%
c1ccc(Sc2nc(N3CCCCC3)nc(N3CCCCC3)n2)nc1	4.63%
O=C(O)CSCCc1ccccn1	4.38%

SMILES	growth inhibition
CCCC(=O)N1CC(=O)Nc2ccc(F)cc2C1c1ccccc1 (stereo not given)	-5.99%
CCOC1=NC(C(=O)O)c2ccccc2/C(=C(/C)Cl)N1 (stereo not given)	-4.61%
COc1ccc(C(=O)NCc2cn3ccsc3n2)cc1OC	-9.73%
O=C(Nc1cccc(F)c1)c1ccc(S(=O)(=O)N2CCCC2)cc1	-3.88%
CCN(CC)C(=O)Cn1c(=O)n(-c2ccccc2)c(=O)n1CC(=O)N(CC)CC	-4.64%
CC1=Nc2ccc(C)cc2N(Cc2ccccc2)C(=O)C1	-10.2%
CCCN(CCC(=O)Nc1ccccc1F)CC1CC1	-12.8%
CC(C)c1nnc(NC(=O)c2ccc(S(=O)(=O)N3CCOCC3)cc2)s1	-15%
COc1ccccc1NC(=O)c1ccc(N)cc1	-2%
Cc1cccc(C2CC(c3ccc(F)cc3)Nc3nc(N)nn32)c1 (stereo not given)	-1.75%
O=C(Nc1nnc(-c2ccc3c(c2)CCCC3)o1)C1CCCCC1	-16.5%
O=C(NCCc1csc(-c2cccnc2)n1)c1cccs1	1.53%
C=CC1C(N2CCOCC2)C(C)(C)S1(=O)=O (stereo not given)	4.78%
Cc1ccc2c(c1)NCC(C(=O)NC1CCC(C)CC1)O2 (stereo not given)	-10.3%
Cc1ccc(N2CC(c3nc4ccccc4n3C)CC2=O)cc1C (stereo not given)	-4.58%
CC(=NCCc1ccccc1)C1=C(O)COC1=O	4.12%
COC(=O)c1c(-c2ccc(C)cc2)csc1N	1.67%
O=C1C(=O)N(CCO)C(c2ccccc2)/C1=C(\O)c1ccccc1 (stereo not given)	-18.6%
CCOc1ccccc1NC(=O)CN(c1cc(C)cc(C)c1)S(=O)(=O)c1c(C)noc1C	-22.6%
COc1ccc(OCC(=O)Nc2cc(-c3nn4c(C)nnc4s3)ccc2C)cc1	0.16%

Experiment: S. cerevisiae growth inhibition in restrictive medium, OD615, pilot screen, restrictive growth control, yeast lifespan reduction project (AID 706;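 active = growth inhibition above a set limit, 3 SD over mean compound inhibition, in both replicates, cut at about 43% in these data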;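 note: modified DeaD lifespan yeast strain shifted to restrictive glucose medium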)
Settings: OD615, 48 h, at 10 µM, active compounds read high
In short: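 System: modified S. cerevisiae. Buffer or medium: CSMM-D glucose medium. Incubation: 4 h pre-growth plus 48 h compound exposure, 30 °C. Detection: absorbance (optical density) measured at 615 nm.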

SMILES	growth inhibition
CCOC(=O)N1CCC(NC(=O)CS(=O)(=O)Cc2nc(-c3ccc(C)cc3)oc2C)CC1	-37.1%
COc1ccc(OC)c(C2CC(=O)N3CN(c4ccccc4F)CSC3=C2C#N)c1 (stereo not given)	14.5%
CC(=O)C1=C(C)N=c2s/c(=C/c3ccc4c(c3)OCO4)c(=O)n2C1c1ccc(N(C)C)cc1 (stereo not given)	-9.9%
Cc1c(N=Cc2ccco2)c(=O)n(-c2ccccc2)n1C	-8.96%
O=S(=O)(c1ccc(Br)cc1)N1CCN(c2cc(-c3ccccc3)nc3ncnn23)CC1	-15.6%
Cn1c(NC(=O)Cc2cccs2)cc(=O)n(C)c1=O	5.55%
CCOC(=O)c1c(NC(C)=O)no[n+]1[O-]	-12.3%
COc1ccc(N(CC(=O)N2CC=C(c3ccccc3)CC2)S(=O)(=O)c2c(C)noc2C)cc1	1.52%
C=CCn1c(C)c(C(C)=O)c(SC)nc1=S	17.1%
COc1ccc(N(CC(=O)Nc2cc(OC)ccc2OC)S(=O)(=O)c2c(C)nn(C)c2C)cc1	-15.8%
COc1ccc(C2C(C(=O)NCCN(C)C)c3ccccc3C(=O)N2C)cc1OC (stereo not given)	-1.69%
CC(C)N1CCc2c(sc(NC(=O)c3ccc(S(=O)(=O)N4CCOCC4)cc3)c2C#N)C1	-3.24%
COC(=O)c1c(NC(=O)CSc2nnnn2-c2ccccc2)sc2c1CCC(C)C2 (stereo not given)	-21.2%
COC(=O)CC1Oc2ccccc2N(Cc2ccccc2)C1=O (stereo not given)	-15.5%
CCCC(=O)Nc1nc2ccc(OC)cc2s1	-17.6%
CCCCCn1c(CN2CC(C)OC(C)C2)nc2c1c(=O)n(C)c(=O)n2C (stereo not given)	0.38%
Cc1ccc(C2/C(=C(/O)c3ccc(Br)cc3)C(=O)C(=O)N2Cc2ccco2)o1 (stereo not given)	7.88%
CN1CCN(S(=O)(=O)c2ccc3c4c(cccc24)C(=O)N3)CC1	-4.42%
c1ccc(Sc2nc(N3CCCCC3)nc(N3CCCCC3)n2)nc1	-1.59%
O=C(O)CSCCc1ccccn1	11.1%

SMILES	growth inhibition
CCCC(=O)N1CC(=O)Nc2ccc(F)cc2C1c1ccccc1 (stereo not given)	-15.7%
CCOC1=NC(C(=O)O)c2ccccc2/C(=C(/C)Cl)N1 (stereo not given)	-27.8%
COc1ccc(C(=O)NCc2cn3ccsc3n2)cc1OC	-1.42%
O=C(Nc1cccc(F)c1)c1ccc(S(=O)(=O)N2CCCC2)cc1	0%
CCN(CC)C(=O)Cn1c(=O)n(-c2ccccc2)c(=O)n1CC(=O)N(CC)CC	2.5%
CC1=Nc2ccc(C)cc2N(Cc2ccccc2)C(=O)C1	-5.19%
CCCN(CCC(=O)Nc1ccccc1F)CC1CC1	-18.1%
CC(C)c1nnc(NC(=O)c2ccc(S(=O)(=O)N3CCOCC3)cc2)s1	-24.1%
COc1ccccc1NC(=O)c1ccc(N)cc1	-2.66%
Cc1cccc(C2CC(c3ccc(F)cc3)Nc3nc(N)nn32)c1 (stereo not given)	18.4%
O=C(Nc1nnc(-c2ccc3c(c2)CCCC3)o1)C1CCCCC1	-4.87%
O=C(NCCc1csc(-c2cccnc2)n1)c1cccs1	4.78%
C=CC1C(N2CCOCC2)C(C)(C)S1(=O)=O (stereo not given)	5.46%
Cc1ccc2c(c1)NCC(C(=O)NC1CCC(C)CC1)O2 (stereo not given)	-4.18%
Cc1ccc(N2CC(c3nc4ccccc4n3C)CC2=O)cc1C (stereo not given)	-2.28%
CC(=NCCc1ccccc1)C1=C(O)COC1=O	-6.99%
COC(=O)c1c(-c2ccc(C)cc2)csc1N	0.135%
O=C1C(=O)N(CCO)C(c2ccccc2)/C1=C(\O)c1ccccc1 (stereo not given)	-8.67%
CCOc1ccccc1NC(=O)CN(c1cc(C)cc(C)c1)S(=O)(=O)c1c(C)noc1C	-12.1%
COc1ccc(OCC(=O)Nc2cc(-c3nn4c(C)nnc4s3)ccc2C)cc1	0.525%
